# LMPTP block – blocks human LMPTP phosphatase | recombinant LMPTP-A, OMFP fluorogenic substrate, fluorescence intensity | inhibition, % at 20 µM | actives 0.22% (n = 360,000) | AID 651560;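 active = compounds that cut the enzyme signal by at least half of the control window in the single-dose screen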;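 also: plate controls were DMSO wells with enzyme plus substrate for no effect and substrate without enzyme for full effect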
#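 Test system – LMPTP-A phosphatase enzyme · Quantity – 0.625 nM LMPTP-A final · Reagent – OMFP substrate, 400 µM final · Dosing – one test concentration per compound, 20 µM, with 3% DMSO overall · Timing – 50 min enzyme reaction at room temperature, protected from light · Detection – fluorescence intensity · Controls – substrate-only low control, DMSO enzyme-plus-substrate high control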
# Scp1 inh – Scp-1 (human) phosphatase inhibition; inhibition, % at 20 µM; Recombinant Scp1, phosphopeptide, malachite green phosphate absorbance; actives 0.88% (n = 340,000); Q9GZU7;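 active = inhibition above about 50% at 20 µM, limit read from the data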;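 also: plate controls were DMSO wells with enzyme for no effect and wells lacking enzyme for full effect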
#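 Test system: SCP-1 phosphatase catalytic domain, residues 76-261 | Compound dosing: One concentration, 20 µM, with 1.0% DMSO | Schedule: 45 min room-temperature reaction, 5 min colour, 30 min stabiliser | Detection: Absorbance at 630 nm | Read-out basis: % inhibition of SCP-1 phosphate liberation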
# DNMT1 block – DNMT1 (human) enzyme inhibition; AID 588458; P26358; inhibition (reported as % activation of signal), % at 10 µM; DNMT1 molecular beacon, Hinp1I cleavage, fluorescence; actives 0.83% (n = 360,000); in the data active = inhibition above about 50%
# STEP inh – blocks human striatal-enriched tyrosine phosphatase. recombinant STEP, OMFP fluorogenic substrate, fluorescence. inhibition, % at 20 µM. actives 0.25% (n = 360,000);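 active = inhibition at 20 µM, scaled per plate between control wells, above about 37%, limit read from the data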;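 also: 0% = DMSO with enzyme and substrate and 100% = substrate only without enzyme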
#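 Material: STEP (striatal-enriched tyrosine phosphatase) enzyme, cell-free; Compound dosing: 20 µM single dose in 1% DMSO; Technique: fluorescence read at 480 nm ex / 540 nm em; Times: reaction 20 min, ambient temperature; Medium: 50 mM Bis-Tris pH 6.0 with 2.5 mM DTT and 0.005% Tween 20; Also added: OMFP at 25 µM.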
# SUMO1 PPI mod – alters human SUMO1 binding to SIM partners; P63165; SUMO1 binding to a labelled peptide, TR-FRET, 1 h; actives 0.33% (n = 360,000); inhibition, % at 20 µM; in the data active = inhibition above about 37%
# Beacon interf DR – beacon fluorescence artifact, dose response counter-screen | shares compounds with DNMT1 block | AID 602382 | IC50, µM | molecular beacon fluorescence, spectral interference counter-screen | 200 tested, under 10 active; call rule not given here
# DNMT1 confirm – confirmation of human DNMT1 inhibitors | shares compounds with DNMT1 block | inhibition, % at 10 µM | actives 8% (n = 2,300) | DNMT1 molecular beacon HinP1I cleavage, fluorescence;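 active = average inhibition of at least 30% in the single-concentration confirmation test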
# DNMT1 interf – shows spectral interference in the DNMT1 beacon assay | activation (fluorescence interference), % at 10 µM | shares compounds with DNMT1 block | actives 1% (n = 2,300) | DNMT1 molecular beacon spectral interference counterscreen, fluorescence 485/520;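 active = activation of at least 30% at 10 µM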;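 also: DNMT1 catalytic domain with a HinP1I cleavage step and a FAM/dabcyl DNA beacon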
# An asterisk follows results filed as active; . = no result shown. Only some compounds are listed: those with a hit (about 1.7% of all), similar ones and a draw of the others.
SMILES,LMPTP block,Scp1 inh,DNMT1 block,STEP inh,SUMO1 PPI mod,DNMT1 confirm,DNMT1 interf,others
Cc1ccc(-c2nnn(CC(=O)Nc3ccc4nn(-c5ccccc5)nc4c3)n2)o1,0,-2,50*,-5,10,0,0,
Cc1ccc(OC(C)C(=O)Nc2ccc(F)cc2)c([N+](=O)[O-])n1 (stereo unspecified),0,-6,0,-3,-13,.,.,
CN(CC1CCCO1)S(=O)(=O)c1ccc(C(=O)Nc2nc3cc4c(cc3s2)OCO4)cc1 (stereo unspecified),-1,-14,64*,1,8,3,6,
C/C(=N/NS(=O)(=O)c1ccc(CC(C)C)cc1)c1ccncc1,-1,4,2,1,8,.,.,
CCCCN1CCC(=O)C(C(=O)OCC)=C1C(=O)OCC,-2,-11,4,1,2,.,.,
Cc1ccc(Nc2nnc(SCc3nc4ccccc4c(=O)[nH]3)s2)cc1,0,0,66*,-1,0,2,-1,
Cc1cc(NC(=O)c2cncc(Br)c2)ccc1NC(=O)c1cc2ccccc2o1,1,4,75*,9,38,10,-2,
COc1cc(NC(=S)N2CCN(CCO)CC2)c(OC)cc1Cl,-2,-4,-4,3,1,.,.,
O=C(O)c1ccc([N+](=O)[O-])c2c1C(=O)c1ccccc1C2=O,-1,0,4,-1,-14,.,.,
O=C(NN1C(=O)C2CC=C(Cl)CC2C1=O)c1ccncc1 (stereo unspecified),-2,16,58*,4,9,1,1,
Cc1ccc(-c2ccc(C(=O)Nc3ccccc3)o2)c2ccccc12,5,-14,-16,3,-2,.,.,
CCOC(=O)c1ccc(Cl)c(NC(=O)c2ccc(-c3ccccc3)cc2)c1,-2,-4,27,2,-5,.,.,
COc1ccc(CCNC(=O)c2cc(-c3cc(C)ccc3O)n[nH]2)cc1OC,1,-6,-4,4,2,.,.,
Cc1cc(N/N=C/c2ccc(O)cc2)nc(NS(=O)(=O)c2ccccc2)n1,18,48,83*,41*,14,1,-1,
CCOC(=O)c1cccc(Nc2nc(-c3cccnc3)nc3ccccc23)c1,5,-7,-16,0,2,.,.,
CCc1nnc(NC(=O)c2ccc(-c3ccc(Cl)cc3)o2)s1,21,-6,68*,1,1,5,2,
Cc1cc(C)nc(Nc2ccc(Br)cc2C(=O)O)n1,0,-9,55*,1,5,3,6,
O=C(O)C1=CCC=CC1C(=O)O (stereo unspecified),12,.,99*,20,69*,17,4,
COc1ccccc1NC(=O)COC(=O)c1ccc2c(c1)OCCO2,2,-5,4,2,-3,.,.,
CCOC(=O)/C=c1\s/c(=C\c2ccc(C#N)cc2)c(=O)n1CC(=O)NCc1ccco1,2,-5,50*,1,-7,0,-4,
O=C(/C=C/c1ccccc1)NC(=S)Nc1ccccc1,-1,3,2,2,-1,.,.,
Cc1ccc(-c2cc(C(F)F)nc3sc4c(=O)[nH]cnc4c23)cc1,-1,-6,61*,-2,-39,3,4,
CCCCCCc1cc2cc(C(=O)Nc3ccccc3OC)c(=O)oc2cc1O,-3,-4,34,-5,2,.,.,
C[C@H]1CCCCO[C@H](CN(C)Cc2ccccc2)[C@@H](C)CN([C@@H](C)CO)C(=O)c2cc(NC(=O)CCC(F)(F)F)ccc2O1,0,.,65*,1,2,5,4,
O=C(NN1CCOCC1)c1c(-c2ccccc2)sc2ccccc12,-2,-3,9,-1,5,.,.,
SMILES,LMPTP block,Scp1 inh,DNMT1 block,STEP inh,SUMO1 PPI mod,DNMT1 confirm,DNMT1 interf,others
COc1cccc(OCc2cc(C(=O)N3CCN(C(C)=O)CC3)no2)c1,-1,-7,2,1,0,.,.,
Cc1cc2nc3c(=O)n(C4CCCCC4)c(=O)[nH]c3nc2cc1N,-5,-9,58*,-106,-11,64*,34*,
O=C(c1ccco1)N1CCN(C(=S)NCc2ccc(F)cc2)CC1,-1,-14,-2,2,-2,.,.,
O=C(NNC(=O)c1ccccc1O)c1cc2ccccc2o1,0,-13,-2,-3,8,.,.,
Cc1ccc(CSc2nnc(SCC(=O)N/N=C/C=C/c3ccco3)s2)cc1,3,-6,52*,0,3,2,3,
Cc1cc(/C=C(/C#N)c2nc3ccccc3[nH]2)c(C)n1-c1ccccc1C(=O)O,2,47,43,2,11,.,.,
CCC(C(=O)NCCN1CCOCC1)n1nc(C)n2c(cc3sccc32)c1=O (stereo unspecified),-1,1,0,-1,-9,.,.,
CCC(CCCO)CCC[C@H](C)CCC1OCCO1 (stereo partly specified),-1,-2,59*,-1,-4,1,5,
O=C1NC(=S)S/C1=C\c1ccc(SCc2ccccc2)o1,7,31,82*,12,7,10,1,
COC(=O)[C@]12CCCCC=C1N(Cc1ccco1)C(=O)[C@H](CC(=O)NCCc1ccccc1OC)C2,0,.,.,.,7,.,.,
CC(=O)NN1C(=O)/C(=C/c2ccc(Br)o2)SC1=S,1,30,88*,20,24,13,5,
COCc1cc(=O)n2[nH]c(-c3ccsc3-n3c(C)ccc3C)cc2n1,2,-2,68*,-5,45*,2,-1,
Cc1ccc(NC(=O)COc2ccc(/C=C3/SC(=Nc4ccccc4)N(Cc4cccnc4)C3=O)cc2)cc1,-1,7,61*,0,-3,-1,-8,
COc1ccc(CN(C)C(=O)Cn2ccc(N)nc2=O)cc1OC,-1,-4,89*,1,-4,1,3,

# Screening results deposited in PubChem BioAssay by Sanford-Burnham Center for Chemical Genomics.
